B1: Osa-1-4 twister ribozyme (parent)
chain: CCGCCUAACACUGCCAAUGCCGGUCCCAAGCCCGGAUAAAAGUGGAGGGGGCGG

Variants of: B1
Experiment: self-cleavage, relative activity (ratio to wild type); higher = more cleavage; co-transcriptional
Summary of the method: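 The 48 positions downstream of the cleavage site in a DNA template for a 54-nucleotide Oryza sativa twister ribozyme carried 97 % wild-type base and 1 % of each other base. After in vitro transcription (2 h, 37 °C) with co-transcriptional self-cleavage, the RNA was reverse-transcribed with a template-switching oligonucleotide, PCR-amplified and deep-sequenced. Relative activity is the fraction cleaved, judged by reads with or without upstream sequence and normalised to wild type.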

Row | Variant | self-cleavage
1 | CCGCCUAACACUGCCAAUGCCGGUCCCAGGCUCGGAUAAAAGUGGAGGGGGCGG [A29G C32U] | 0.06
2 | CCGCCUAACACUGCCAAUGCCGGUCCCAGGCACGGAUAAAAGUGGAGGGGGCGG [A29G C32A] | 0.04
3 | CCGCCUAACACUGCCAAUGCCGGUCCCAGGCGCGGAUAAAAGUGGAGGGGGCGG [A29G C32G] | 0.07
4 | CCGCCUAACACUGCCAAUGCCGGUCCCACGCCCGGAGAAAAGUGGAGGGGGCGG [A29C U37G] | 0.06
5 | CCGCCUAACACUGCCAAUGCCGGUCCCACGCCCGGACAAAAGUGGAGGGGGCGG [A29C U37C] | 0.04
6 | CCGCCUAACACUGCCAAUGCCGGUCCCACGCCCGGAAAAAAGUGGAGGGGGCGG [A29C U37A] | 0.04
7 | CCGCCUAACACUGACAAUGCCGGUCCCAGGCCCGGAUAAAAGUGGAGGGGGCGG [A29G C14A] | 0.04
8 | CCGCCUAACACUGUCAAUGCCGGUCCCAGGCCCGGAUAAAAGUGGAGGGGGCGG [A29G C14U] | 0.06
9 | CCGCCUAACACUGGCAAUGCCGGUCCCAGGCCCGGAUAAAAGUGGAGGGGGCGG [A29G C14G] | 0.08
10 | CCGCCUAACACUGCCAAUGCCGGUCCCAGGCCGGGAUAAAAGUGGAGGGGGCGG [A29G C33G] | 0.15
11 | CCGCCUAACACUGCCAAUGCCGGUCCCAGGCCAGGAUAAAAGUGGAGGGGGCGG [A29G C33A] | 0.05
12 | CCGCCUAACACUGCCAAUGCCGGUCCCAGGCCUGGAUAAAAGUGGAGGGGGCGG [A29G C33U] | 0.07
13 | CCGCCUAACACUGCCAAUGCCGGUCCGAGGCCCGGAUAAAAGUGGAGGGGGCGG [A29G C27G] | 0.06
14 | CCGCCUAACACUGCCAAUGCCGGUCCAAGGCCCGGAUAAAAGUGGAGGGGGCGG [A29G C27A] | 0.06
15 | CCGCCUAACACUGCCAAUGCCGGUCCUAGGCCCGGAUAAAAGUGGAGGGGGCGG [A29G C27U] | 0.05
16 | CCGCCUAACACUGCCAAUGCCGGUCCCAGGCCCGGAUAAUAGUGGAGGGGGCGG [A29G A40U] | 0.15
17 | CCGCCUAACACUGCCAAUGCCGGUCCCAGGCCCGGAUAACAGUGGAGGGGGCGG [A29G A40C] | 0.04
18 | CCGCCUAACACUGCCAAUGCCGGUCCCAGGCCCGGAUAAGAGUGGAGGGGGCGG [A29G A40G] | 0.07
19 | CCGCCUAACACUGCCAAUGCCGGUCCCAGGCCCGGAUAAAAGUGGGGGGGGCGG [A29G A46G] | 0.04
20 | CCGCCUAACACUGCCAAUGCCGGUCCCAGGCCCGGAUAAAAGUGGCGGGGGCGG [A29G A46C] | 0.03
21 | CCGCCUAACACUGCCAAUGCCGGUCCCAGGCCCGGAUAAAAGUGGUGGGGGCGG [A29G A46U] | 0.04
22 | CCGCCUAACACUGCCAAUGCCGGUCCCAGGCCCGGAUCAAAGUGGAGGGGGCGG [A29G A38C] | 0.16
23 | CCGCCUAACACUGCCAAUGCCGGUCCCAGGCCCGGAUUAAAGUGGAGGGGGCGG [A29G A38U] | 0.16
24 | CCGCCUAACACUGCCAAUGCCGGUCCCAGGCCCGGAUGAAAGUGGAGGGGGCGG [A29G A38G] | 0.15

Row | Variant | self-cleavage
25 | CCGCCUAACACUGCCAAUGCCGGUCCCACGCCCGGAUAAAAGUGGAGGGCGCGG [A29C G50C] | 0.03
26 | CCGCCUAACACUGCCAAUGCCGGUCCCACGCCCGGAUAAAAGUGGAGGGUGCGG [A29C G50U] | 0.04
27 | CCGCCUAACACUGCCAAUGCCGGUCCCACGCCCGGAUAAAAGUGGAGGGAGCGG [A29C G50A] | 0.05
28 | CCGCCUAACAUUGCCAAUGCCGGUCCCAGGCCCGGAUAAAAGUGGAGGGGGCGG [A29G C11U] | 0.11
29 | CCGCCUAACAGUGCCAAUGCCGGUCCCAGGCCCGGAUAAAAGUGGAGGGGGCGG [A29G C11G] | 0.07
30 | CCGCCUAACAAUGCCAAUGCCGGUCCCAGGCCCGGAUAAAAGUGGAGGGGGCGG [A29G C11A] | 0.08
31 | CCGCCUAACACUGCCAAUGCAGGUCCCAGGCCCGGAUAAAAGUGGAGGGGGCGG [A29G C21A] | 0.1
32 | CCGCCUAACACUGCCAAUGCGGGUCCCAGGCCCGGAUAAAAGUGGAGGGGGCGG [A29G C21G] | 0.07
33 | CCGCCUAACACUGCCAAUGCUGGUCCCAGGCCCGGAUAAAAGUGGAGGGGGCGG [A29G C21U] | 0.17
34 | CCGCCUAACACUGCCAAUGACGGUCCCAGGCCCGGAUAAAAGUGGAGGGGGCGG [A29G C20A] | 0.33
35 | CCGCCUAACACUGCCAAUGUCGGUCCCAGGCCCGGAUAAAAGUGGAGGGGGCGG [A29G C20U] | 0.28
36 | CCGCCUAACACUGCCAAUGGCGGUCCCAGGCCCGGAUAAAAGUGGAGGGGGCGG [A29G C20G] | 0.04
37 | CCGCCUAACACUGCCAAUGCCGGUCGCAGGCCCGGAUAAAAGUGGAGGGGGCGG [A29G C26G] | 0.1
38 | CCGCCUAACACUGCCAAUGCCGGUCACAGGCCCGGAUAAAAGUGGAGGGGGCGG [A29G C26A] | 0.04
39 | CCGCCUAACACUGCCAAUGCCGGUCUCAGGCCCGGAUAAAAGUGGAGGGGGCGG [A29G C26U] | 0.08
40 | CCGCCUAACACUGCCAAUGCCGGUCCCACGCCCGGAUAAAAGCGGAGGGGGCGG [A29C U43C] | 0.03
41 | CCGCCUAACACUGCCAAUGCCGGUCCCACGCCCGGAUAAAAGGGGAGGGGGCGG [A29C U43G] | 0.05
42 | CCGCCUAACACUGCCAAUGCCGGUCCCACGCCCGGAUAAAAGAGGAGGGGGCGG [A29C U43A] | 0.03
43 | CCGCCUAGCACUGCCAAUGCCGGUCCCAGGCCCGGAUAAAAGUGGAGGGGGCGG [A29G A8G] | 0.11
44 | CCGCCUAUCACUGCCAAUGCCGGUCCCAGGCCCGGAUAAAAGUGGAGGGGGCGG [A29G A8U] | 0.07
45 | CCGCCUACCACUGCCAAUGCCGGUCCCAGGCCCGGAUAAAAGUGGAGGGGGCGG [A29G A8C] | 0.04
46 | CCGCCUAACACAGCCAAUGCCGGUCCCACGCCCGGAUAAAAGUGGAGGGGGCGG [A29C U12A] | 0.05
47 | CCGCCUAACACCGCCAAUGCCGGUCCCACGCCCGGAUAAAAGUGGAGGGGGCGG [A29C U12C] | 0.03
48 | CCGCCUAACACGGCCAAUGCCGGUCCCACGCCCGGAUAAAAGUGGAGGGGGCGG [A29C U12G] | 0.03
